In article PMC9880397 (Heliyon, 2023):

Experiments:
Assay type in all cases: cell-based
[1] = tested on: MCF-7 human breast cancer cells; test: SRB cytotoxicity assay, MCF-7 cells; conditions: for IC50: MCF7, 48 h, read-out: IC50 against MCF-7 cells
How it was run: (§1)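 Cells from ATCC, seeded at about […] in fresh medium at 37 ᵒC and <5% CO2. After 24 h, a DMSO series of test compound (up to 100 μg/mL) was added, then incubated 48 h. Read-out was A570, with DMSO control set as 100% viability.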

[2] = tested on: HEPG-2 (Liver) human cancer cells; test: SRB cytotoxicity assay, HEPG-2 cells
How it was run: as §1

[3] = tested on: HCT-116 (Colon) human cancer cells; test: SRB cytotoxicity assay, HCT-116 cells; conditions: HCT-116, read-out: % Viability of cancer cells HCT-116
How it was run: as §1

[4] = tested on: A-549 (Lung) human cancer cells; test: SRB cytotoxicity assay, A-549 cells; conditions: A549, read-out: % Viability of cancer cells A-549
How it was run: as §1

[5] = HepG2, read-out: % Viability of cancer cells HEPG-2
[6] = MCF7, read-out: % Viability of cancer cells MCF-7

SMILES | IC50 [1] | IC50 ([2]; HepG2, 48 h, read-out: IC50 against HEPG-2 cells) | viability at 41.5 µM [2, 5] | viability at 83 µM [2, 5] | viability at 124.5 µM [2, 5] | viability at 166 µM [2, 5] | viability at 41.5 µM [1, 6] | viability at 83 µM [1, 6] | viability at 124.5 µM [1, 6] | viability at 166 µM [1, 6] | viability at 41.5 µM [3] | viability at 83 µM [3] | viability at 124.5 µM [3] | viability at 166 µM [3] | viability at 41.5 µM [4] | viability at 83 µM [4] | viability at 124.5 µM [4] | viability at 166 µM [4]
COc1cccc2c1C(=O)c1c(O)c3c(c(O)c1C2=O)C[C@@](O)(C(=O)CO)C[C@@H]3O[C@H]1C[C@H](N)[C@H](O)[C@H](C)O1 [Doxorubicin, doxorubicin, reference compound] | 9.66 µM |  |  |  |  |  |  |  |  |  |  |  |  |  |  |  |  | 
O=[N+]([O-])c1ccc(NC(=S)NN=Cc2ccccn2)cc1 [HL^1, 4-(4-Nitrophenyl)-1-((pyridin-2-yl)methylene)thiosemicarbazide] | 52.4 µM | 80 µM | 76% | 48% | 39.2% | 33.2% | 60% | 26.4% | 23.2% | 9.6% | 80% | 76% | 63.6% | 60.4% | 71.9% | 70.7% | 69.6% | 64.1%
COc1ccc(OC)c(NC(=S)NN=Cc2ccccn2)c1 [HL^2, 4-(2,5-Dimethoxyphenyl)-1-((pyridin-2-yl)methylene)thiosemicarbazide] | 145 µM |  |  |  |  |  |  |  |  |  |  |  |  |  |  |  |  | 
